Screens (PubChem BioAssay)
Compounds with a hit are over-represented: about 2.9% of the library has one in this group of screens.
ERAP1 inh = human ERAP1 aminopeptidase inhibitors, primary screen, biochemical, single point, plate reader. AID 652197, 2013. inhibition, % at 10.7 µM. 0.15% of 340,000 active. Endoplasmic reticulum aminopeptidase 1 (Homo sapiens), Q9NZ08. recombinant ERAP1, Leu-AMC fluorescence, 60 min;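 active = mean replicate inhibition of at least 30%, or all replicates individually reaching that 30% level; inactive = mean below 30% and not every replicate reaching it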;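 also: 0% = neutral control wells and 100% = L-leucinethiol positive control wells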
SIRT5 inh = SIRT5 desuccinylase inhibitors, primary screen, biochemical, fluorescence imaging, single point, set 5 | inhibition, % at 15 µM | Purified SirT5, succinyl-peptide AMC, trypsin-coupled fluorescence | NAD-dependent protein deacylase sirtuin-5, mitochondrial (Homo sapiens), Q9NXA8 | 1.1% of 330,000 active; in the data active = inhibition above about 15%; inconclusive = no clear call, values can overlap the other calls
Target sequence (Q9NXA8 whole entry, looked up): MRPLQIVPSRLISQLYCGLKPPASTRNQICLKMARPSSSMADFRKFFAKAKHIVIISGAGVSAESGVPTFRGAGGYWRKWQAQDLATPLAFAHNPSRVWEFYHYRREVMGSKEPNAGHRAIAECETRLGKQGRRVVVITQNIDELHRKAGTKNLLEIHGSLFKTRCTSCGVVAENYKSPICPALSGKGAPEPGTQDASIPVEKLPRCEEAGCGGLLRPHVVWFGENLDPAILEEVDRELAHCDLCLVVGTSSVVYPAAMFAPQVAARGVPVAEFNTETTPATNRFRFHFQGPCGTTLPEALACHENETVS
DENV2 CPE = inhibitors of DENV2 cytopathic effect, primary screen, cell-based, plate reader, single concentration | DENV2-infected cells, cytopathic effect rescue | CPE inhibition, % at 9.99 µM | 1.7% of 350,000 active | AID 651640, 2012; in the data active = CPE inhibition above about 20%, passing the limit was not always enough; inconclusive = no clear call, values can overlap the other calls; tested in BHK-21 cells;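 also: 0% = median of neutral control wells and 100% = median of positive control wells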
CAL PDZ FP-1 = CAL PDZ peptide-binding inhibitors, primary screen, biochemical, fluorescence polarization, Cer-tagged CAL PDZ, HTS | purified CAL PDZ, TMR-peptide fluorescence polarization, 1 h | inhibition, % at 20 µM | 0.02% of 330,000 active | AID 504414, 2011;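 active = highest replicate inhibition of at least 40%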;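 also: plate controls were DMSO neutral control wells for no effect and unlabeled competitor peptide control wells for full effect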
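Assay system – tagged CAL PDZ protein CerCALP, purified · Timing – 1 h at RT · Compound – single point, 20 µM · Measured by – fluorescence polarization from S- and P-plane intensities, G-factor corrected · Evaluation – inhibition from polarization loss · Probe or stimulus – TMR reporter peptide T*-PRC34 · Buffer or medium – pH 7.4 phosphate-saline buffer, reducing agent, detergent, IgG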
CAL PDZ FP-2 = untagged CAL PDZ binding inhibitors, primary screen, biochemical, fluorescence polarization, HTS. inhibition, % at 24.9 µM. purified CAL PDZ, TMR-peptide fluorescence polarization, 1 h. Golgi-associated PDZ and coiled-coil motif-containing protein (Homo sapiens), Q9HD26. AID 602252, 2012. 0.92% of 300,000 active;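 active = mean inhibition of at least 30% with at least half of replicates also reaching 30%; inconclusive = no clear call, values can overlap the other calls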;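 also: 0% = DMSO neutral control and 100% = excess unlabeled competitor peptide PRC23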
S100A4 inh HTS = inhibitors of S100A4-myosin IIA peptide binding, primary screen, biochemical, fluorescence polarization, TAMRA-MyoIIA peptide | Protein S100-A4 (Homo sapiens), P26447 | inhibition, % at 10.7 µM | 0.14% of 360,000 active;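 active = mean inhibition of at least 70% across replicates, with every replicate also reaching that level; inconclusive = mean inhibition reaches 70% but some replicates fall short; inactive = mean inhibition below 70%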
Target sequence (P26447 whole entry, looked up): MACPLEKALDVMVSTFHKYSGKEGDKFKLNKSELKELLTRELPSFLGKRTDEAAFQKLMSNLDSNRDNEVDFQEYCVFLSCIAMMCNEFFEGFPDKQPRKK
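Test system: S100A4 monomer protein. Medium: HEPES buffer with Ca2+, pH 7.2. Reagent: fluorescent myosin IIA peptide, 5 nM. Compound dosing: single-point compound testing. Timing: 5 min between mix addition and reading. Benchmarks: DMSO neutral and TFP positive wells.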
Starred values were filed as active, the others as inactive; u = inconclusive; x = not tested or not shown; ! = a repeat was not active.

SMILES	ERAP1 inh	SIRT5 inh	DENV2 CPE	CAL PDZ FP-1	CAL PDZ FP-2	S100A4 inh HTS
CO[C@@H]1CN(C)C(=O)c2ccc(NS(C)(=O)=O)cc2OC[C@H](C)N(Cc2cccnc2)C[C@@H]1C	2	-9	26*	x	x	2
COc1ccc(-c2csc(NC(=O)c3ccc(S(C)(=O)=O)cc3)n2)cc1	4	-3	8	0	5	2
COc1ccc(S(=O)(=O)N(C)C[C@H]2Oc3c(NS(=O)(=O)c4c(C)noc4C)cccc3C(=O)N([C@H](C)CO)C[C@H]2C)cc1	1	1	-4	x	x	-16
Cc1cccc(S(=O)(=O)N2CCCCN3[C@H](CO)[C@H](c4ccc(-c5cccnc5)cc4)[C@H]3C2)c1	3	5	-5	x	x	3
CCN(CC)S(=O)(=O)c1ccc(N2CCOCC2)c(NC(=O)c2cc(C)cc(C)c2)c1	x	x	x	-1	-1	x
COc1ccc(/C=N/n2cnnc2)cc1Cn1nc(C)c([N+](=O)[O-])c1C	10	1	-5	-1	-4	-10
COc1ccc(NC(=O)N(C)C[C@@H]2Oc3cc(-c4ccc(C)cc4)ccc3S(=O)(=O)N([C@@H](C)CO)C[C@@H]2C)cc1	0	2	4	x	x	-4
CC(NC(=O)c1ccccc1F)c1nnc(SCC(=O)Nc2nnc(C3CC3)s2)n1C (centres undefined)	3	-6	6	-3	2	93*
O=C(NCCc1ccncc1)Nc1ccc(F)cc1	1	-4	1	0	-1	103*
O=C(Nc1nccs1)[C@@H]1[C@@H](CO)[C@@H]2Cn3c(cccc3=O)[C@@H]2N1C(=O)C1CCC1	1	5	-4	x	x	7
Cc1nc(N2CCOCC2)c2cc(-c3ccccc3)sc2n1	x	x	x	-2	-6	x
CCOC(=O)c1ccc(S(=O)(=O)NCC(C)(C)N2CCOCC2)cc1	-2	-1	-1	1	56*	-1
Cc1cccn2c(=O)c3cc(C(=O)NCCc4ccccc4)c(=N)n(CC4CCCO4)c3nc12 (centres undefined)	-61	-6	-2	-1	5	-2
O=C(C[C@H]1C[C@H]2c3cc(NC(=O)Nc4ccccc4F)ccc3O[C@H]2[C@@H](CO)O1)NCc1ccc2c(c1)OCO2	-1	0	1	x	x	-4
C[C@@H](NC(=O)C[C@@H]1C[C@H]2c3cc(NC(=O)c4ccc5c(c4)OCO5)ccc3O[C@H]2[C@H](CO)O1)c1ccccc1	2	1	u	x	x	-17
O=C(C[C@H]1C=C[C@H](NC(=O)CC2CC2)[C@@H](CO)O1)NCc1ccc(Cl)cc1	-5	-1	-2	x	x	-4
COCC#Cc1ccc2c(c1)O[C@@H](CN(C)C(=O)CN(C)C)[C@H](C)CN([C@@H](C)CO)S2(=O)=O	1	5	17	x	x	-1
COc1cc(/C=N/Nc2nc3ccccc3s2)ccc1OC(=O)c1ccccc1F	0	-1	-8	-2	72*	-1
Cc1ccc(C)c(N(CC(=O)N2CCCCCC2)S(C)(=O)=O)c1	7	-3	-7	-1	x	0
CN(c1ccccc1)S(=O)(=O)c1cccc(C(=O)NCCc2c[nH]c3ccccc23)c1	x	-1	-3	9	59*	-8
C[C@@H]1CN([C@H](C)CO)C(=O)Cc2cc(NC(=O)NC3CCCCC3)ccc2O[C@H]1CN(C)Cc1ccc(Oc2ccccc2)cc1	3	3	-4	x	x	7
O=C(CCNC(=O)N1CC(=O)Nc2ccccc21)NCc1ccc(F)cc1	-1	-8	-6	-2	-4	-6
Cc1cnc(CNC(=O)CC2C(=O)NCCN2Cc2ccccc2C(F)(F)F)cn1 (centres undefined)	0	0	-3	-1	-9	0
Cc1noc(NS(=O)(=O)c2ccc(NC(=O)c3cnc4scc(C)n4c3=O)cc2)c1C	7	15*	-2	-4	-17	-6
COc1ccc(S(=O)(=O)Nc2ccc3c(c2)C(=O)N([C@H](C)CO)C[C@@H](C)[C@@H](CN(C)C(=O)Nc2ccc(C(F)(F)F)cc2)OCCCC[C@@H](C)O3)cc1	-2	1	53*	x	x	-6
SMILES	ERAP1 inh	SIRT5 inh	DENV2 CPE	CAL PDZ FP-1	CAL PDZ FP-2	S100A4 inh HTS
Cc1ccc(-c2ccc([C@@H]3[C@@H](CO)N4CCCCN(S(=O)(=O)c5cccc(C)c5)C[C@H]34)cc2)cc1	1	23*	0	x	x	11
COc1ccc(S(=O)(=O)Nc2ccc3c(c2)C(=O)N([C@@H](C)CO)C[C@@H](C)[C@H](CN(C)C(=O)Cc2ccccc2)OCCCC[C@H](C)O3)cc1	-1	6	24*	x	x	4
COc1ccc(CN(C)C[C@H]2OCCCC[C@@H](C)Oc3ccc(NS(=O)(=O)c4cccs4)cc3C(=O)N([C@@H](C)CO)C[C@@H]2C)cc1	2	0	11	x	x	6
COc1ccc(S(=O)(=O)N(C)C[C@@H]2Oc3c(NS(C)(=O)=O)cccc3C(=O)N([C@@H](C)CO)C[C@H]2C)cc1	0	20*!	-8	0	-10	-13
C[C@H](CO)N1C[C@H](C)[C@@H](CN(C)Cc2cccnc2)Oc2cc(C#CC3CCCC3)ccc2S1(=O)=O	0	15*	13	x	x	-17
S=c1nc[nH]c2c1ncn2-c1ccccc1	1	-5	-5	-1	48*	12
O=C(O)[C@H]1[C@H](CO)[C@H]2Cn3c(ccc(/C=C/c4ccccc4)c3=O)[C@H]2N1C(=O)c1cnccn1	0	4	103*	x	x	-11
Cc1ccc(S(=O)(=O)N(C)C[C@@H]2OCCCC[C@H](C)Oc3ccc(NS(=O)(=O)c4ccccc4)cc3C(=O)N([C@H](C)CO)C[C@H]2C)cc1	3	18*	2	x	x	2
